Key:
[1] = biological target: Adenosine receptors; A1 & A3 (Homo sapiens) (UniProt P30542+P0DMS8); assay: Selectivity for human adenosine A1 receptor over human adenosine A3 receptor; format: protein assay
[2] = biological target: T1, Adenosine receptor A3 (Homo sapiens, UniProt P0DMS8); assay: Displacement of [125I]AB-MECA from human adenosine A3 receptor expressed in HEK293 cells; format: cell-based
T1 sequence (P0DMS8 whole entry): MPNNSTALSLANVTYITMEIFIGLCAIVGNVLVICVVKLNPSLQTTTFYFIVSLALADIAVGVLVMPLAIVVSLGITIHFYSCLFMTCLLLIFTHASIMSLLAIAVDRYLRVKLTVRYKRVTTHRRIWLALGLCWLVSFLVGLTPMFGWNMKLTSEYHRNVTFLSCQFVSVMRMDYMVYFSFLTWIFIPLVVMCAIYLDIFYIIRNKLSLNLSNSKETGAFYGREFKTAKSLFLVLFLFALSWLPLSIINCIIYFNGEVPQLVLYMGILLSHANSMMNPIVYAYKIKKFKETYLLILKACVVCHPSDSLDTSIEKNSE

[3] = biological target: T2, Adenosine receptor A2a (Homo sapiens, UniProt P29274); assay: Displacement of [3H]ZM-241385 from human adenosine A2A receptor expressed in HEK293 cells; format: cell-based
[4] = biological target: T3, Adenosine receptor A3 (Homo sapiens) (UniProt P0DMS8); assay: Displacement of [125I]AB-MECA from human adenosine A3 receptor expressed in HEK293 cells at 1 uM; format: cell-based
T3 sequence (whole entry): T1 sequence (P0DMS8 whole entry)

[5] = biological target: T2, Adenosine receptor A2a; assay: Displacement of [3H]ZM241385 from human adenosine A2A receptor expressed in HEK293 cells at 1 uM; format: cell-based
[6] = biological target: T4, Adenosine receptor A1 (Homo sapiens) (UniProt P30542); assay: Displacement of [3H]DPCPX from human adenosine A1 receptor expressed in CHO cells at 1 uM; format: cell-based
T4 sequence (whole entry): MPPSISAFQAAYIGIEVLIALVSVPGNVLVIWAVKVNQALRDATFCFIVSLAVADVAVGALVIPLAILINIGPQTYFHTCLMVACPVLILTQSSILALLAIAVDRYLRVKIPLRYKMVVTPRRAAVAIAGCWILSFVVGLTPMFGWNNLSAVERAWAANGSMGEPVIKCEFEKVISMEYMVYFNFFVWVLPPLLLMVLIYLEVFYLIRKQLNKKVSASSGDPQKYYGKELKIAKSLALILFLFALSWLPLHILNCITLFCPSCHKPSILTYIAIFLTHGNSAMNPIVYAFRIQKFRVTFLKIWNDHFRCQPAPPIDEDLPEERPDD

[7] = biological target: T5, Adenosine receptor A2b (Homo sapiens) (UniProt P29275); assay: Displacement of [3H]MRS1754 from human adenosine A2B receptor expressed in CHO cells at 1 uM; format: cell-based
T5 sequence (whole entry): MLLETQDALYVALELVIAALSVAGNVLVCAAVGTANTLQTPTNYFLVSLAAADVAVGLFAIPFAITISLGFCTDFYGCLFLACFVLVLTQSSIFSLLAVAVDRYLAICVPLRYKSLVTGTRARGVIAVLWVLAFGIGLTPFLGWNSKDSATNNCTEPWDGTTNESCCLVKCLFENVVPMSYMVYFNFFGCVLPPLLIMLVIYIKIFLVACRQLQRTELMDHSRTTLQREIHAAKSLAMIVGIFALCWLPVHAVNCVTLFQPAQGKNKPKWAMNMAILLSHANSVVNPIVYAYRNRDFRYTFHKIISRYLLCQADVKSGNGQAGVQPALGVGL
Procedure, shortened: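 CHO cells stably transfected with human A2B supply the membranes (20 μg protein). [3H]MRS1754 at 1.2 nM final, 1 h at 25 °C in 50 mM Tris/HCl, 10 mM MgCl2, 1 mM EDTA, 0.01 w/v % CHAPS. Nonspecific binding with 1 mM NECA. Filtration and scintillation counting; % displacement at 1 μM, n = 2.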

[8] = biological target: T6, Adenosine receptor A1 (Homo sapiens, UniProt P30542); assay: Displacement of [3H]DPCPX from human adenosine A1 receptor expressed in CHO cells; format: cell-based
T6 sequence (P30542 whole entry): T4 sequence (whole entry)

[9] = biological target: T4, Adenosine receptor A1 (Homo sapiens); assay: Antagonist activity at human adenosine A1 receptor expressed in CHO cells assessed as effect on forskolin-stimulated cAMP production at 1 uM; format: functional, cell-based; design: scale not given: the % may be the effect or the level left; details: filed as antagonist
Procedure, shortened: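 Human A1-expressing CHO cells, 2 × 10^5/well, grown overnight; in HEPES/DMEM (pH 7.4) with adenosine deaminase 0.8 IU/mL, rolipram 50 μM and cilostamide 50 μM, 30 min at 37 °C. Then CPA 1 μM, test compound 1 μM, 10 min; forskolin 10 μM added for 15 min. Stopped with ice-cold 0.1 M HCl. cAMP measured by [3H]cAMP/PKA competition; normalized to CPA (0%) and forskolin (100%). Three independent experiments in duplicate.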

[10] = biological target: T4, Adenosine receptor A1 (Homo sapiens); assay: Antagonist activity at human adenosine A1 receptor expressed in CHO cells assessed as reversal of CPA-induced effect on forskolin-stimulated cAMP production at 10 uM; format: functional, cell-based; details: filed as antagonist

T2 sequence (P29274 whole entry): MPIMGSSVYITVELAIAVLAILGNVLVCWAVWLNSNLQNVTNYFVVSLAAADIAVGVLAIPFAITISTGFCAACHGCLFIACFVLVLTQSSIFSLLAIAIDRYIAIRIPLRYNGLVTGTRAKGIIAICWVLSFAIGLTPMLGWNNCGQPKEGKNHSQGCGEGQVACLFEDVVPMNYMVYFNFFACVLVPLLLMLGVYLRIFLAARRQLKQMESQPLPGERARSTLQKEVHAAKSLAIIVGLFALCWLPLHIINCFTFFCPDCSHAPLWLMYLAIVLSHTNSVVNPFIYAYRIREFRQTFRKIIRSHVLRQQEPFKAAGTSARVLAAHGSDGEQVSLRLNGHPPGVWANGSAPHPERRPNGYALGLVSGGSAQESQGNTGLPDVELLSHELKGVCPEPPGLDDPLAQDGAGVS

Compound | Ki [2] | Ki [3] | Activity [4] [%] | Activity [5] [%] | Ki [8] | further results
CCC(=O)Nc1cc(-c2ccccc2)nc(-c2ccccc2)n1 | 22.4 nM (antagonist) | 81.9 nM (antagonist) | – | – | – | Selectivity ratio [1]: 2
O=C(Nc1nc(-c2ccccc2)cc(-c2ccccc2)n1)c1ccc(Cl)c(Cl)c1 | – | – | 30 | 0 | – | Activity [6]: 0%
CC(C)CC(=O)Nc1cc(-c2ccccc2)nc(-c2ccccc2)n1 | 447 nM (antagonist) | 157 nM (antagonist) | – | – | – | –
CC(C)(C)C(=O)Nc1cc(-c2ccccc2)nc(-c2ccccc2)n1 | – | – | 49 | 18 | – | –
CCCC(=O)Nc1nc(-c2ccccc2)cc(-c2ccccc2)n1 | – | – | 38 | 7 | 3.7 nM (antagonist) | Activity ([7]; filed as antagonist): 54%
CC(C)CC(=O)Nc1nc(-c2ccccc2)cc(-c2ccccc2)n1 | – | – | 23 | 42 | 25.1 nM (antagonist) | –
CCCCC(=O)Nc1nc(-c2ccccc2)cc(-c2ccccc2)n1 | – | – | 23 | 0 | 27.6 nM (antagonist) | –
O=C(Nc1cc(-c2ccccc2)nc(-c2ccccc2)n1)C1CC1 | 25 nM (antagonist) | 189 nM (antagonist) | – | – | 7.58 nM (antagonist) | –
Cc1ccc(C(=O)Nc2nc(-c3ccccc3)cc(-c3ccccc3)n2)cc1 | – | – | 13 | 0 | – | Activity [6]: 37%
O=C(Nc1nc(-c2ccccc2)cc(-c2ccccc2)n1)c1ccc(Cl)cc1 | 3280 nM (antagonist) | – | – | 0 | – | Activity [6]: 0%
CCC(CC)C(=O)Nc1cc(-c2ccccc2)nc(-c2ccccc2)n1 | – | 381 nM (antagonist) | 57 | – | – | Activity ([7]; filed as antagonist): 72%
O=C(Nc1cc(-c2ccccc2)nc(-c2ccccc2)n1)c1ccccc1 | 1300 nM (antagonist) | – | – | 17 | – | Selectivity ratio [1]: 2
CC(C)(C)C(=O)Nc1nc(-c2ccccc2)cc(-c2ccccc2)n1 | – | – | 4 | 0 | 224 nM (antagonist) | –
O=C(Nc1nc(-c2ccccc2)cc(-c2ccccc2)n1)C1CCC1 | – | – | 18 | 33 | 107 nM (antagonist) | –
COc1ccc(C(=O)Nc2nc(-c3ccccc3)cc(-c3ccccc3)n2)cc1 | – | – | 41 | 45 | – | Activity [6]: 31%
CCC(=O)Nc1nc(-c2ccccc2)cc(-c2ccccc2)n1 | 547 nM (antagonist) | 893 nM (antagonist) | – | – | 46.4 nM (antagonist) | –
O=C(Nc1cc(-c2ccccc2)nc(-c2ccccc2)n1)c1ccc(Cl)cc1 | – | – | 33 | 0 | – | Activity [6]: 35%
CCCCCC(=O)Nc1nc(-c2ccccc2)cc(-c2ccccc2)n1 | – | – | 24 | 0 | – | Activity [6]: 28%

Compound | Ki [2] | Ki [3] | Activity [4] [%] | Activity [5] [%] | Ki [8] | further results
CCCCCC(=O)Nc1cc(-c2ccccc2)nc(-c2ccccc2)n1 | 392 nM (antagonist) | – | – | 48 | 109 nM (antagonist) | –
CCC(C)C(=O)Nc1cc(-c2ccccc2)nc(-c2ccccc2)n1 (centres undefined) | 147 nM (antagonist) | 899 nM (antagonist) | – | – | – | Activity [9]: 60%; Activity [7]: 44%; Activity [10]: Antagonist
CC(=O)Nc1cc(-c2ccccc2)nc(-c2ccccc2)n1 | 6.88 nM (antagonist) | 489 nM (antagonist) | – | – | – | –
O=C(Nc1nc(-c2ccccc2)cc(-c2ccccc2)n1)C1CCCCC1 | – | – | 9 | 31 | 119 nM (antagonist) | –
O=C(Nc1nc(-c2ccccc2)cc(-c2ccccc2)n1)c1cccc(Cl)c1 | – | – | 41 | 22 | 368 nM (antagonist) | –
O=C(Nc1cc(-c2ccccc2)nc(-c2ccccc2)n1)C1CCC1 | 178 nM (antagonist) | 179 nM (antagonist) | – | – | – | Activity ([7]; filed as antagonist): 74%
COc1ccc(C(=O)Nc2cc(-c3ccccc3)nc(-c3ccccc3)n2)cc1 | 1170 nM (antagonist) | – | – | 0 | – | Activity [6]: 30%
CCCC(=O)Nc1cc(-c2ccccc2)nc(-c2ccccc2)n1 | 167 nM (antagonist) | 124 nM (antagonist) | – | – | – | –
O=C(Nc1cc(-c2ccccc2)nc(-c2ccccc2)n1)C1CCCCC1 | – | 208 nM (antagonist) | 32 | – | – | –
CC(C)(C)CC(=O)Nc1cc(-c2ccccc2)nc(-c2ccccc2)n1 | – | – | 39 | 32 | – | Activity [7]: 4%
O=C(Nc1cc(-c2ccccc2)nc(-c2ccccc2)n1)C1CCCC1 | 170 nM (antagonist) | 196 nM (antagonist) | – | – | – | Activity [9]: 60%; Activity ([7]; filed as antagonist): 52%; Activity [10]: Antagonist
CC(C)C(=O)Nc1nc(-c2ccccc2)cc(-c2ccccc2)n1 | – | – | 45 | 44 | 8.87 nM (antagonist) | Activity ([7]; filed as antagonist): 79%
CC(=O)Nc1nc(-c2ccccc2)cc(-c2ccccc2)n1 | 237 nM (antagonist) | – | – | 31 | – | –
CC(C)C(=O)Nc1cc(-c2ccccc2)nc(-c2ccccc2)n1 | 267 nM (antagonist) | 376 nM (antagonist) | – | – | – | Selectivity ratio [1]: 24
CCC(CC)C(=O)Nc1nc(-c2ccccc2)cc(-c2ccccc2)n1 | – | – | 27 | 11 | 27.1 nM (antagonist) | –
O=C(Nc1nc(-c2ccccc2)cc(-c2ccccc2)n1)c1ccccc1 | – | – | 38 | 5 | 309 nM (antagonist) | –
O=C(Nc1nc(-c2ccccc2)cc(-c2ccccc2)n1)C1CCCC1 | – | – | 39 | 11 | 11.4 nM (antagonist) | Activity [7]: 42%
O=C(Nc1nc(-c2ccccc2)cc(-c2ccccc2)n1)C1CC1 | 676 nM (antagonist) | 228 nM (antagonist) | – | – | 24.9 nM (antagonist) | –
